Data reported in ChEMBL document CHEMBL1125815, “2-Phenyl-3H-imidazo[4,5-b]pyridine-3-acetamides as non-benzodiazepine anticonvulsants and anxiolytics” (J Med Chem, 1991).

Key:
[1] = target: GABA-A receptor; anion channel; test: Displacement of [3H]flunitrazepam from GABA-A benzodiazepine receptor of rat cerebral cortex membrane; format: tissue-based
Method in brief: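 Rat cerebral cortex P2+P3 membranes (fresh tissue, two freeze-thaw-wash cycles to remove endogenous GABA), 0.4 mg protein. Incubated with 1 nM [3H]flunitrazepam and six concentrations (1 × 10^-5 – 1 × 10^-10 M) for 30 min at 4 °C. Filtered on GF/b filters and counted. […] IC50 from log-logit regression, mean of replicates.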

Mus musculus [2] = species on record: Mus musculus; test: Anticonvulsant activity against pentylenetetrazole-induced clonic seizures in mice; format: functional
Method in brief: (§1)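 Female adult ICR mice, groups of eight, given test compound ip (100 mg/kg screen) in 0.5% aqueous methylcellulose or vehicle. Challenged 30 min later with pentyletetrazole 80 mg/kg sc and scored for clonic seizures.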

Mus musculus [3] = species on record: Mus musculus; test: Compound was tested for anticonvulsant activity against maximal electroshock-induced […] seizures in mice at 50mA, 200 ms; format: functional
Mus musculus [4] = test: Compound was tested for anticonvulsant activity against pentylenetetrazole-induced clonic seizures in mice at 80 mg/kg sc; format: functional; details: route subcutaneous; method in brief: as §1
Mus musculus [5] = test: Compound was tested for anticonvulsant activity against pentylenetetrazole-induced clonic seizures in mice on intraperitoneal administration; format: functional; details: ip; method in brief: as §1
Mus musculus [6] = test: Compound was tested for anticonvulsant activity against pentylenetetrazole-induced clonic seizures in mice at dose 80 mg/kg.
Mus musculus [7] = species on record: Mus musculus; test: (§2) Neurotoxicity against mice in rotarod test; format: toxicity, organism-based; details: in vivo
Method in brief: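 Groups of five randomly selected mice were dosed 30 min before being placed on a knurled 28-mm rod rotating at 6 rpm. Failure to stay on the rod for 1 min was scored as neurotoxic. ED50 (mg/kg ip) and confidence limits came from probit analysis.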

Mus musculus [8] = species on record: Mus musculus; test: Anxiolytic activity by light/dark exploratory behavioral test in mice; format: functional; details: for minimal effective dose: read-out: MED
Method in brief: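 Mice were dosed 30 min before testing, then placed individually in a two-compartment light/dark activity chamber and left undisturbed for 5 min. Time spent in each compartment was compared with vehicle-treated mice by Dunnett's t test. Minimal effective dose and sedative dose reported in mg/kg ip.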

Mus musculus [9] = species on record: Mus musculus; test: Potentiation of ethanol (EtOH) induced sleep time in mice; format: functional; details: read-out: MED
Method in brief: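 Compound given orally; the minimal effective dose (mg/kg po) for potentiating ethanol-induced sleep time in mice was reported.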

Rattus norvegicus [10] = species on record: Rattus norvegicus; test: Anxiolytic activity by vogel punished drinking test in rats; format: functional; details: read-out: MED
Method in brief: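 Modified Vogel conflict test. Rats were water-deprived for 48 h with food available. A drinkometer delivered a 0.65 mA shock after every 20th lick during a 3-min session starting at the first shock. Total shocks were compared with vehicle-treated rats by Dunnett's t test. Minimal effective dose reported in mg/kg ip.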

[11] = target: GABA-A receptor; anion channel; test: Displacement of [3H]-diazepam from GABA-A benzodiazepine receptor of rat cerebral cortex membrane; format: tissue-based
Method in brief: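 Membranes skipped the freeze-thaw-wash cycles, so endogenous GABA was retained. Six concentrations (1 × 10^-5 – 1 × 10^-10 M), 30 min at 4 °C, glass-fiber filtration and scintillation counting. IC50 from log-logit regression.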

Rattus norvegicus [12] = species on record: Rattus norvegicus; test: Ratio of IC50 values for [3H]-Ro- 15-1788 binding in absence and presence of added GABA (rat cerebral cortex); format: functional
Method in brief: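 Rat cerebral cortex membranes. IC50 for displacement of [3H]Ro 15-1788 was measured without and with excess added GABA. The ratio of the two IC50 values served as the index of agonist efficacy.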

Mus musculus [13] = test: Anticonvulsant activity against picrotoxin-induced clonic seizures in mice at 3.2 mg/kg sc; format: functional; details: route subcutaneous
Mus musculus [14] = test: Compound was tested for anticonvulsant activity against bicuculline-induced clonic seizures in mice at 2.7 mg/kg sc; format: functional; details: route subcutaneous
[15] = as §2; format: toxicity, organism-based; details: mouse, in vivo
Method in brief: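 Mice in groups of five, dosed ip 30 min before being placed on a knurled 28 mm rod rotating at 6 rpm. Failure to stay on for 1 min was scored as neurotoxic. ED50 and confidence limits were obtained by probit analysis.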

## CN(C)C(=O)Cn1c(-c2ccc(F)cc2)nc2cccnc21
[1]
  IC50: > 10 µM
Mus musculus [2]; Mus musculus, read-out: ED50
  ED50: 40.5 mg/kg

## CCCC(CCC)C(=O)O [VALPROIC ACID]
Mus musculus [3]
  ED50: 272 mg/kg
Mus musculus [4]
  ED50: 149 mg/kg

## CCCCN(CCCC)C(=O)Cn1c(-c2ccc(Cl)cc2)nc2cccnc21
[1]
  IC50: 0.9 µM
Mus musculus [5]
  ED50: 38 mg/kg

## Cc1ccc(-c2nc3cccnc3n2CC(=O)N(C)C)cc1
[1]
  IC50: 1.75 µM
Mus musculus [2]; Mus musculus, read-out: ED50
  ED50: 4.7 mg/kg

## CC(C)N(C(=O)Cn1c(-c2ccc(Cl)cc2)nc2cccnc21)C(C)C
[1]
  IC50: > 10 µM

## CN(C)C(=O)Cn1c(-c2ccc(Cl)cc2)nc2cnccc21
[1]
  IC50: > 10 µM

## CN(C)C(=O)Cn1c(-c2ccc(Cl)cc2)nc2ccc(O)nc21
[1]
  IC50: 5.2 µM

## O=C(Cn1c(-c2ccc(Cl)cc2)nc2cccnc21)N1CCOCC1
[1]
  IC50: 4.1 µM
Mus musculus [2]; Mus musculus, read-out: ED50
  ED50: 11.5 mg/kg

## NC(=O)Cn1c(-c2ccc(Br)cc2)nc2cccnc21
[1]
  IC50: > 10 µM
Mus musculus [2]; Mus musculus, read-out: ED50
  ED50: 17.8 mg/kg

## CC(=O)Oc1ccc2nc(-c3ccc(Cl)cc3)n(CC(=O)N(C)C)c2n1
[1]
  IC50: > 10 µM
Mus musculus [2]; Mus musculus, read-out: ED50
  ED50: 100 mg/kg

## CN(C)C(=O)Cn1c(-c2ccc([N+](=O)[O-])cc2)nc2cccnc21
[1]
  IC50: > 10 µM
Mus musculus [2]; Mus musculus, read-out: ED50
  ED50: 47 mg/kg

## CN1C(=O)CN=C(c2ccccc2)c2cc(Cl)ccc21 [DIAZEPAM]
Mus musculus [2]; Mus musculus, read-out: ED50
  ED50: 0.9 mg/kg
Mus musculus [6]
  ED50: 0.2 mg/kg
Mus musculus [7]
  ED50: 1.7 mg/kg
Mus musculus [8]
  Sedative dose: 10 mg/kg
  minimal effective dose: 1 mg/kg
Mus musculus [9]
  minimal effective dose: 2.5 mg/kg
Rattus norvegicus [10]
  minimal effective dose: 1 mg/kg

## CN(C)C(=O)Cn1c(-c2ccccn2)nc2cccnc21
[11]
  IC50: 2.6 µM

## CN(C)C(=O)Cn1c(-c2ccsc2)nc2cccnc21
[1]
  IC50: > 10 µM
Mus musculus [2]; Mus musculus, read-out: ED50
  ED50: 38 mg/kg

## COc1ccc(-c2nc3cccnc3n2CC(=O)N(C)C)cc1
[1]
  IC50: 8.5 µM
Mus musculus [2]; Mus musculus, read-out: ED50
  ED50: 39.5 mg/kg

## CN(C)C(=O)CCn1c(-c2ccc(Cl)cc2)nc2cccnc21
[1]
  IC50: 9.3 µM
Mus musculus [2]; Mus musculus, read-out: ED50
  ED50: 29.4 mg/kg

## CN(C)C(=O)Cn1c(-c2ccc(Cl)cc2)nc2ccc[n+]([O-])c21
[1]
  IC50: > 10 µM
Mus musculus [2]; Mus musculus, read-out: ED50
  ED50: 20 mg/kg

## NC(=O)Cn1c(-c2ccccc2)nc2cccnc21
[11]
  IC50: > 10 µM

## CCOC(=O)CNC(=O)Cn1c(-c2ccc(Cl)cc2)nc2cccnc21
[11]
  IC50: 9.1 µM

## CN(C)C(=O)Cn1c(-c2cccc(Cl)c2)nc2cccnc21
[11]
  IC50: 2.4 µM
Mus musculus [2]
  ED50: <100 mg/kg
Mus musculus [2]; Mus musculus, read-out: ED50
  ED50: > 56.2 mg/kg

## O=C(O)CCCNC(=O)Cn1c(-c2ccc(Cl)cc2)nc2cccnc21
[1]
  IC50: > 10 µM

## CN(C)C(=O)Cn1c(-c2ccc(Cl)cc2)nc2cccnc21
[1]
  IC50: 3.6 µM
Mus musculus [5]
  ED50: 4.1 mg/kg

## CCOC(=O)N1CCN(C(=O)Cn2c(-c3ccc(Cl)cc3)nc3cccnc32)CC1
[1]
  IC50: 5.1 µM

## CN(C)C(=O)Cn1c(-c2ccccc2)nc2cccnc21
[1]
  IC50: > 10 µM
Mus musculus [2]; Mus musculus, read-out: ED50
  ED50: 35 mg/kg

## CNC1=Nc2ccc(Cl)cc2C(c2ccccc2)=[N+]([O-])C1 [CHLORDIAZEPOXIDE]
[1]
  IC50: 0.71 µM
Mus musculus [2]; Mus musculus, read-out: ED50
  ED50: 1.9 mg/kg

## O=C(Cn1c(-c2ccc(Cl)cc2)nc2cccnc21)Nc1ccncc1
[1]
  IC50: 0.47 µM

## CN(C)CCCNC(=O)Cn1c(-c2ccc(Cl)cc2)nc2cccnc21
[1]
  IC50: > 10 µM
Mus musculus [2]; Mus musculus, read-out: ED50
  ED50: 64 mg/kg

## CNC(=O)Cn1c(-c2ccc(Cl)cc2)nc2cccnc21
[1]
  IC50: 1.6 µM
Mus musculus [2]; Mus musculus, read-out: ED50
  ED50: 12.5 mg/kg

## CN1CCN(C(=O)Cn2c(-c3ccc(Cl)cc3)nc3cccnc32)CC1
[1]
  IC50: > 10 µM
Mus musculus [5]
  ED50: 100 mg/kg

## Cc1ccc(-c2nc3ccc(Cl)nc3n2CC(=O)N(C)C)cc1
[1]
  IC50: 0.15 µM
Mus musculus [2]; Mus musculus, read-out: ED50
  ED50: 2.7 mg/kg
Mus musculus [7]
  ED50: 15.2 mg/kg
Mus musculus [8]
  Sedative dose: 5.62 mg/kg
  minimal effective dose: 0.1 mg/kg
Mus musculus [9]
  minimal effective dose: 10 mg/kg
Rattus norvegicus [12]
  GABA shift: 3.06
Rattus norvegicus [10]
  minimal effective dose: 1 mg/kg

## CCN(CC)C(=O)Cn1c(-c2ccc(Cl)cc2)nc2cccnc21
[1]
  IC50: 1.8 µM
Mus musculus [2]; Mus musculus, read-out: ED50
  ED50: 16 mg/kg

## O=C(Cn1c(-c2ccc(Cl)cc2)nc2cccnc21)N1CCCC1
[1]
  IC50: 2.7 µM
Mus musculus [2]; Mus musculus, read-out: ED50
  ED50: 17.9 mg/kg

## CCCN(C)C(=O)Cn1c(-c2ccc(Cl)cc2)nc2cccnc21
[1]
  IC50: 0.68 µM
Mus musculus [2]; Mus musculus, read-out: ED50
  ED50: 11.6 mg/kg

## CN(C)C(=O)Cn1c(-c2ccoc2)nc2cccnc21
[1]
  IC50: > 10 µM

## CN(C)CCNC(=O)Cn1c(-c2ccc(Cl)cc2)nc2cccnc21
[1]
  IC50: > 10 µM
Mus musculus [2]; Mus musculus, read-out: ED50
  ED50: 62 mg/kg

## NC(=O)Cn1c(-c2ccc(Cl)cc2)nc2cccnc21
[1]
  IC50: 8 µM
Mus musculus [13]
  ED50: 211 mg/kg
Mus musculus [14]
  ED50: 174 mg/kg
Mus musculus [3]
  ED50: 329 mg/kg
Mus musculus [2]; Mus musculus, read-out: ED50
  ED50: 4.1 mg/kg
[15]
  TD50: > 1000 mg/kg
